Laboratory results as given in article PMC6233868 (Journal of nuclear medicine : official publication, Society …, 2016).
“Also recorded” adds a separate entry of the source. Like-named read-outs stand apart in the source and are kept apart here.

Assays:
[1] = target: T1, hNIS (Homo sapiens, UniProt Q92911); type: cell-based
T1 sequence (Q92911 1-643): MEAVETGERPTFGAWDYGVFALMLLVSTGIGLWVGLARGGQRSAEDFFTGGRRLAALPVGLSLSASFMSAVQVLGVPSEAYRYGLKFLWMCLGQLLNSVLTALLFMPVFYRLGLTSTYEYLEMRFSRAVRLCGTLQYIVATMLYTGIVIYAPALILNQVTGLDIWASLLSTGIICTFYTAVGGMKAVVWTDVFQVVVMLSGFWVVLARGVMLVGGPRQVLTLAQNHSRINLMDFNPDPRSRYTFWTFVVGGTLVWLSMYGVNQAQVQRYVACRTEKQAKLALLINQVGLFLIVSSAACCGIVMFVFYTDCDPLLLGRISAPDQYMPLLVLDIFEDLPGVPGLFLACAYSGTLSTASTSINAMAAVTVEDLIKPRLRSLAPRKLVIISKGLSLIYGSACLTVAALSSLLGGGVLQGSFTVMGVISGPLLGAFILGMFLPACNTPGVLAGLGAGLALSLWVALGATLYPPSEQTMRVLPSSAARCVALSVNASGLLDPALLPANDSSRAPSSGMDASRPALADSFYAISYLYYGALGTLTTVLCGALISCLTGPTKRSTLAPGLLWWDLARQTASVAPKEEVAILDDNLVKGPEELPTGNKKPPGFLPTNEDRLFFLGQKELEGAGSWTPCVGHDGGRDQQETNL

[2] = human serum stability by TLC
[3] = system: HCT116 cells; test: [18F]SO3F- uptake in hNIS-negative parental HCT116 cells; type: cell-based, human; details: presence or absence of NaClO4
[4] = ex vivo biodistribution in Balb/c mice; design: species or system mouse; details: 2.25 h post-injection
How it was run: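 Female Balb/c mice (4-8 weeks) were pretreated 1 h before the radiotracer with NaClO4 (250 mg/kg i.p. in 0.9% NaCl) or with a saline sham. After the 2 h PET scan, mice were culled by cervical dislocation at 2.25 h post-injection. Thyroid was dissected under a microscope. Tissues were weighed and gamma-counted, giving %ID/g; n = 3, SD.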

[5] = target: T1, hNIS; type: cell-based; remark: listed apart in the source
[6] = PET/CT imaging biodistribution in Balb/c mice; type: in vivo, mouse
How it was run: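 Female Balb/c mice (4-8 weeks) received NaClO4 (250 mg/kg i.p. in 0.9% NaCl) or an equal volume of saline 1 h before scanning. Dynamic PET ran for 2 h from <1 min after radiotracer injection, followed by CT. Data were corrected and binned into 5 min then 30 min frames. Manual ROIs were drawn at a 10% max-count threshold and reported as %ID (whole body minus tail) and %ID/g.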

[7] = stability of formulated tracer; type: physicochemical
[8] = system: NIS; details: read-out: IC50 for inhibition of [124I]I- uptake; cited from earlier work
[9] = target: T1, hNIS; type: cell-based; details: read-out: IC50, inhibition of [18F]SO3F- uptake; HCT116-C19 cells
[10] = system: mouse thyroid; details: in vivo; cited from earlier work
[11] = read-out: IC50, inhibition of [99mTc]TcO4- uptake via hNIS
[12] = read-out: IC50, inhibition of anion uptake via hNIS
[13] = normal mice, PET time-activity curves

Compound: I [I^-, iodide]
- IC50 [1, 11]: 2700 to 4700 nM
- IC50 [1, 12]: > 2700 nM

Compound: O=S(=O)(O)F [[^18F]SO3F^-] [[^18F]Fluorosulfate]
- RCP after incubation with human serum ([2]; 4 h, TLC of supernatant after ethanol protein precipitation): > 95%
- radioactivity associated with the protein pellet ([2]; human serum, ethanol precipitation): no significant radioactivity
- uptake of radiotracer in parental HCT116 cells [3]: No uptake; also recorded: absent
- bladder radioactivity (ex vivo) [4]: 15 ± 14 %ID/g
- bone uptake (ex vivo) [4]: 17 ± 3 %ID/g
- bone uptake (ex vivo) with perchlorate ([4]; mice administered NaClO4): not blocked
- salivary gland uptake (ex vivo) with NaClO4 ([4]; mice administered NaClO4): 2.6 ± 1.7 %ID/g
- stomach uptake (ex vivo) with NaClO4 ([4]; mice administered NaClO4): 3.0 ± 1.7 %ID/g
- thyroid uptake (ex vivo) with NaClO4 ([4]; mice administered NaClO4): 4.3 ± 4.6 %ID/g
- salivary gland uptake (ex vivo) ([4]; without NaClO4): 18 ± 4 %ID/g
- stomach uptake (ex vivo) ([4]; without NaClO4): 59 ± 10 %ID/g
- thyroid uptake (ex vivo) ([4]; without NaClO4): 144 ± 71 %ID/g
- uptake of radiotracer in HCT116-C19 cells [5]: Specific, blockable hNIS-mediated uptake; also recorded: Significant uptake
- uptake of radiotracer in HCT116-C19 cells with NaClO4 [5]: blocked
- bone %ID/g relative to that in thyroid ([6]; 30 min): < 1%
- time of maximum thyroid uptake ([6]; PET, normal mice): 30 min
- salivary gland uptake (PET) ([6]; normal mice, 30 min): 32 ± 9 %ID/g
- thyroid uptake (PET) ([6]; normal mice, 30 min): 563 ± 140 %ID/g
- bone uptake (PET) ([6]; normal mice, 60 min): 3 ± 1 %ID/g
- stomach uptake (PET) ([6]; normal mice, 90 min): 68 ± 21 %ID/g
- time at which stomach uptake reaches a plateau [6, 13]: around 90 min
- time at which thyroid and salivary gland uptake reaches a plateau [6, 13]: 30 to 45 min
- RCP after standing ([7]; formulated tracer, room temperature, 4 h, IC and TLC): > 95%
- RCP under acidic conditions ([7]; pH 3.0, 4 h): similarly constant

Compound: [O-][Cl+3]([O-])([O-])O [ClO4^-, perchlorate]
- IC50 [8]: 100 nM

Compound: F[B-](F)(F)F [BF4^-, tetrafluoroborate]
- IC50 [1, 11]: 290 to 4500 nM

Compound: [O]=[Tc](=[O])(=[O])[OH] [TcO4^-, pertechnetate]
- IC50 [1, 11]: 70 nM

Compound: O=S(=O)(O)F [SO3F^-, fluorosulfate]
- IC50 [9]: 1600 nM
- inhibition of radioiodide uptake in mouse thyroid [10]: inhibit radioiodide uptake
- IC50 [1, 11]: 550 to 560 nM
- IC50 [1, 12]: 560 nM
